Measurements from ChEMBL document CHEMBL3758154, “Rotenoids, Flavonoids, and Chalcones from the Root Bark of Millettia usaramensis” (J Nat Prod, 2015).

What was measured:
[1] = system: MDA-MB-231; assay: Cytotoxicity against human MDA-MB-231 cells assessed as cell viability after 72 hrs by Alamar Blue assay; type: functional, cell-based; conditions: MDA-MB-231, 72 h
Outline: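 MDA-MB-231 cells in DMEM with 10% FBS, 2 mM L-glutamine, penicillin and streptomycin were seeded at 10 000 cells/well and grown 24 h. Medium was replaced with drug or vehicle (0.1% or 1.0% DMSO) for 72 h. Viability was read by Alamar Blue absorbance at 570 nm (600 nm reference) as % of vehicle control, from six replicates in at least six independent experiments.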

[2] = system: Plasmodium falciparum; assay: Antiplasmodial activity against chloroquine-sensitive Plasmodium falciparum 3D7 assessed as inhibition of parasite growth at 100 uM after 72 hrs by DAPI staining-based confocal microscopic analysis; type: functional; conditions: 3D7, 72 h
[3] = system: Plasmodium falciparum; assay: Antiplasmodial activity against chloroquine-resistant Plasmodium falciparum Dd2 assessed as inhibition of parasite growth at 100 uM after 72 hrs by DAPI staining-based confocal microscopic analysis; type: functional; conditions: Dd2, 72 h
[4] = system: Plasmodium falciparum; assay: Antiplasmodial activity against chloroquine-sensitive Plasmodium falciparum 3D7 assessed as inhibition of parasite growth after 72 hrs by DAPI staining-based confocal microscopic analysis; type: functional, organism-based; conditions: 3D7, 72 h
Outline: (§1)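 Sorbitol-synchronized asexual P. falciparum in human O+ erythrocytes (RPMI, Hepes, hypoxanthine, 5% human serum, AlbuMAX II), ring stage at 2% parasitemia, 0.3% hematocrit. Three-step log dilutions from 40 μM top, 0.4% DMSO final. 72 h at 37 °C, 5% CO2. Saponin/Triton X/EDTA/DAPI stain overnight, confocal imaging counts parasites.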

[5] = system: Plasmodium falciparum; assay: Antiplasmodial activity against chloroquine-resistant Plasmodium falciparum Dd2 assessed as inhibition of parasite growth after 72 hrs by DAPI staining-based confocal microscopic analysis; type: functional, organism-based; conditions: Dd2, 72 h; outline: as §1
[6] = Cytotoxicity against HEK293 cells assessed as cell viability at 40 uM after 72 hrs by resazurin-based plate reader analysis; conditions: human, read-out: Activity
Outline: (§2)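 HEK293 cells grown in DMEM with 10% FCS, seeded at 2000 cells/well and left overnight to adhere at 37 °C, 5% CO2. Compounds were tested at a final 40 μM in 0.4% DMSO. After 72 h exposure, 44 μM resazurin in serum-free DMEM was added for 4−6 h and fluorescence read at 530/595 nm. Growth was normalised to 5 μM puromycin and 0.4% DMSO controls, with IC50 from variable-slope nonlinear regression.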

[7] = Cytotoxicity against HEK293 cells assessed as cell viability at 20 uM after 72 hrs by resazurin-based plate reader analysis; conditions: human, read-out: Activity
[8] = system: Plasmodium falciparum; assay: Antiplasmodial activity against chloroquine-resistant Plasmodium falciparum Dd2 assessed as inhibition of parasite growth at 40 uM after 72 hrs by DAPI staining-based confocal microscopic analysis; type: functional; conditions: Dd2, 72 h; outline: as §1
[9] = system: HEK293; assay: Cytotoxicity against HEK293 cells assessed as cell viability after 72 hrs by resazurin-based plate reader analysis; conditions: Homo sapiens, HEK293, 72 h; outline: as §2

## O[C@@H]1c2ccc3c(c2O[C@@H]2COc4cc5c(cc4[C@@]12O)OCO5)OCO3
[1]
  IC50: > 279 µM

## CC(C)=CCC/C(C)=C/COc1ccc(C(=O)/C=C/c2ccc(O)cc2)c(O)c1
[1]
  IC50: 126 µM

## O=C1c2ccc3c(c2O[C@@H]2COc4cc5c(cc4[C@@]12O)OCO5)OCO3
[1]
  IC50: 87.3 µM
[2]
  inhibition at 100 µM: 99%
[3]
  inhibition at 100 µM: 90%

## CC(C)=CCC/C(C)=C/COc1ccc(/C=C/C(=O)c2ccc(O)cc2O)cc1
[4]
  IC50: 3670 nM
[5]
  IC50: 6970 nM

## COc1ccc2nc3cc(Cl)ccc3c(Nc3cc(CN4CCCC4)c(O)c(CN4CCCC4)c3)c2n1 [PYRONARIDINE]
[4]
  IC50: 3.6 nM
[5]
  IC50: 7.51 nM

## COc1cc2c(cc1OC)[C@]1(O)C(=O)c3ccc4c(c3O[C@@H]1CO2)C=CC(C)(C)O4 [TEPHROSIN]
[4]
  IC50: 13300 nM
[5]
  IC50: 12000 nM

## C[C@H]1[C@@H](O)O[C@@H]2O[C@@]3(C)CC[C@H]4[C@H](C)CC[C@@H]1[C@@]24OO3 [ARTENIMOL]
[6]
  viability at 72 h, 40 µM: 54%
[7]
  viability at 72 h, 20 µM: 50%
[4]
  IC50: 0.1 nM
[5]
  IC50: 0.146 nM

## CCc1nc(N)nc(N)c1-c1ccc(Cl)cc1 [PYRIMETHAMINE]
[6]
  viability at 72 h, 40 µM: 75%
[8]
  inhibition at 40 µM: 62%

## COc1cc2c(cc1-c1coc3c4c(ccc3c1=O)OC(C)(C)C=C4)OCO2
[2]
  inhibition at 100 µM: 94%
[3]
  inhibition at 100 µM: 81%

## CC1(C)C=Cc2c(ccc3c2O[C@@H]2COc4cc5c(cc4[C@@]2(O)C3=O)OCO5)O1
[1]
  IC50: 101 µM
[2]
  inhibition at 100 µM: 28%
[3]
  inhibition at 100 µM: 29%

## C[C@H]1[C@H](OC(=O)CCC(=O)O)O[C@@H]2O[C@@]3(C)CC[C@H]4[C@H](C)CC[C@@H]1[C@@]24OO3 [ARTESUNATE]
[7]
  viability at 72 h, 20 µM: 73%
[4]
  IC50: 0.5 nM
[5]
  IC50: 0.443 nM

## COc1ccc2c(c1CC=C(C)C)O[C@@H]1COc3cc4c(cc3[C@@]1(O)C2=O)OCO4
[1]
  IC50: 25.7 µM

## CCN(CC)CCCC(C)Nc1ccnc2cc(Cl)ccc12 (configuration not stated) [CHLOROQUINE]
[6]
  viability at 72 h, 40 µM: 51%

## CC(C)=CCC/C(C)=C/COc1ccc(/C=C/CO)cc1
[1]
  IC50: 207 µM

## CC1(C)C=Cc2c(ccc3c2O[C@@H]2COc4cc5c(cc4[C@]2(O)C3=O)OCO5)O1
[1]
  IC50: 61.7 µM

## COc1ccc(C[C@H](N)C(=O)N[C@H]2[C@@H](O)[C@H](n3cnc4c(N(C)C)ncnc43)O[C@@H]2CO)cc1 [PUROMYCIN]
[9]
  IC50: 361 nM
[4]
  IC50: 22.7 nM
[5]
  IC50: 45.2 nM
